The target of experiment [1] is Estrogen receptor beta (Homo sapiens) (UniProt Q92731). Put plainly: Relative binding affinity to human recombinant ERbeta receptor using [3H]E2 as substrate after 1 hr by liquid scintillation counting relative to E2. The method, boiled down:
(§1)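 Recombinant human ERα or ERβ (0.25 pmol) incubated 1 h at rt with [3H]-E2 (10 nM) and compound in DMSO (5% final). Nonspecific binding defined with diethylstilbestrol 10 μM. Bound complex captured on hydroxyapatite, washed, resuspended in ethanol, counted by liquid scintillation. Concentrations displacing 50% of bound label compared with E2, which is set at 100%.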

The target in experiment [2] is T1, Estradiol 17-beta-dehydrogenase 2 (Mus musculus) (UniProt P51658).
T1 sequence (whole entry): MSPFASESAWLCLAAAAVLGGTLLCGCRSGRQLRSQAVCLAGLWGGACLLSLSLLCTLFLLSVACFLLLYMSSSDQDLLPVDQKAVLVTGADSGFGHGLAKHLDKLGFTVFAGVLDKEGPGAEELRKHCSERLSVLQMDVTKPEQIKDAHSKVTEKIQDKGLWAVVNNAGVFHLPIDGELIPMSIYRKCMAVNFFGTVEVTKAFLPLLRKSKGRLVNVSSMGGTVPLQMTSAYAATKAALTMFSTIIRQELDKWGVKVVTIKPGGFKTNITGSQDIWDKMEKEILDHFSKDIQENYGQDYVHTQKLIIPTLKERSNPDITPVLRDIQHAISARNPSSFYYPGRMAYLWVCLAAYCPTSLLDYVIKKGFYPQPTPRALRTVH
Put plainly: Inhibition of mouse liver microsomal 17betaHSD2 using [3H]E2 as substrate. In general terms: Liver microsomes are vesicles of endoplasmic reticulum, rich in cytochrome P450 enzymes.

For experiment [3], the target named is T2, Estrogen receptor (Homo sapiens) (UniProt P03372).
T2 sequence (whole entry): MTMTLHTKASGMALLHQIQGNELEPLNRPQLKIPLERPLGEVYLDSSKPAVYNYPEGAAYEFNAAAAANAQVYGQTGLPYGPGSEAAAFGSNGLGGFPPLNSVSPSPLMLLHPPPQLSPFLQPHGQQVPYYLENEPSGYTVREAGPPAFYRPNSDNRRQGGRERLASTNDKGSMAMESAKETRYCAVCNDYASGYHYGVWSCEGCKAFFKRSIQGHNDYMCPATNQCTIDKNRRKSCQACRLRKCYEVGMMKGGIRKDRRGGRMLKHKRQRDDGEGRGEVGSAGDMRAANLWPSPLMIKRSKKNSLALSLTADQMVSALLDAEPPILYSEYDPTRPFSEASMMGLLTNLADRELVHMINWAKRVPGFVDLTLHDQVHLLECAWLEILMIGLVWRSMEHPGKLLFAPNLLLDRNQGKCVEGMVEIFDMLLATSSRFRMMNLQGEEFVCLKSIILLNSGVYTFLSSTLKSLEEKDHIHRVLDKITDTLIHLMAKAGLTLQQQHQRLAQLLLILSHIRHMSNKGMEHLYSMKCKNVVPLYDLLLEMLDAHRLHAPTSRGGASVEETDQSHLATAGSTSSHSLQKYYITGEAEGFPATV
Put plainly: Relative binding affinity to human recombinant ERalpha receptor using [3H]E2 as substrate after 1 hr by liquid scintillation counting relative to E2. The method, boiled down: as §1

Experiment [4] concerns the target T3, 17-beta-hydroxysteroid dehydrogenase type 1 (Homo sapiens, UniProt P14061).
T3 sequence (P14061 whole entry): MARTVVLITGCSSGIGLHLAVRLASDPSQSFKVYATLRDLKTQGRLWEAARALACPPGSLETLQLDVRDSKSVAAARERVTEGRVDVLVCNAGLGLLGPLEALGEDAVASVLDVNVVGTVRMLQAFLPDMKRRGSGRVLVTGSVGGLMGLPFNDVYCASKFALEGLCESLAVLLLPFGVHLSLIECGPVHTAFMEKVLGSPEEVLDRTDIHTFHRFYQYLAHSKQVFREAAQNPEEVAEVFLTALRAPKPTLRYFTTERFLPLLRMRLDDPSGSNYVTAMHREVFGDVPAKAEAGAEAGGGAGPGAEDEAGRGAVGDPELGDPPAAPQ
Description: Inhibition of human placenta cytosolic 17betaHSD1 using [3H]E1 as substrate after 10 mins by radioflow detection assay. In a few lines: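 Cytosolic 17β-HSD1 from fresh human placenta, obtained by ammonium sulfate precipitation. Incubated at 37 °C in 50 mM phosphate buffer with 20% glycerol and EDTA, with NADH 500 μM and compound (DMSO 1% final). Started with unlabeled + [3H]-E1 (500 nM final), stopped after 10 min with HgCl2, ether-extracted. E1/E2 quantified by radioflow HPLC as % conversion. At least three independent experiments.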

The species entered for experiment [5] is Callithrix jacchus. Description: Inhibition of mormoset placenta cytosolic 17betaHSD1 using [3H]E1 as substrate at 50 nM after 10 mins by radioflow detection assay.
In experiment [6] the target is T4, 17-beta-hydroxysteroid dehydrogenase type 2 (Homo sapiens, UniProt P37059).
T4 sequence (P37059 whole entry): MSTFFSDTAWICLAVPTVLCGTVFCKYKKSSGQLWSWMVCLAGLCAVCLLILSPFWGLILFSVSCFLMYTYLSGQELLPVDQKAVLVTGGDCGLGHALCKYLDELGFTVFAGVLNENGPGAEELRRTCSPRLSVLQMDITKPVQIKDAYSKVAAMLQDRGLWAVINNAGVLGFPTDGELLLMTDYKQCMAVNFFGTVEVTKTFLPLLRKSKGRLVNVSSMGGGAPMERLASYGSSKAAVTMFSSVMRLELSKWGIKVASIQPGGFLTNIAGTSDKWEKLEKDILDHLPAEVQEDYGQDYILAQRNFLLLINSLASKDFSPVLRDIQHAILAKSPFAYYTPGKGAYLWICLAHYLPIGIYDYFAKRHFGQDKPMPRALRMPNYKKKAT
Put plainly: Inhibition of human placenta microsomal 17betaHSD2 using [3H]E2 as substrate after 20 mins by radioflow detection assay. In a few lines: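 Microsomal (pellet) fraction of fresh human placenta incubated with NAD+ 1500 μM, compound, and unlabeled + [3H]-E2 (500 nM final) for 20 min at 37 °C. Stopped with 1 mM HgCl2, ether-extracted. Steroids separated by HPLC with radioflow detection, conversion computed. Mean of three determinations.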

Experiment [7] addresses T5, 17-beta-hydroxysteroid dehydrogenase type 1 (Mus musculus) (UniProt P51656).
T5 sequence (whole entry): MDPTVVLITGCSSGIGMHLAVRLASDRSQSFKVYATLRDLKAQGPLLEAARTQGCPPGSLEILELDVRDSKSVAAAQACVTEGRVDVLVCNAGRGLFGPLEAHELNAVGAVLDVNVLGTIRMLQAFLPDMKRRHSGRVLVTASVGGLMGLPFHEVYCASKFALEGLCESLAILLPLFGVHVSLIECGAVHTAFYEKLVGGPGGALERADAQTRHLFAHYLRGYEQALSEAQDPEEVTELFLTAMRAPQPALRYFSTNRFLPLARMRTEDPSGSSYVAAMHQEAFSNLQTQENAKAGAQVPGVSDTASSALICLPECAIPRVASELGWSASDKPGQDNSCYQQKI
Description: Inhibition of mouse liver cytosolic 17betaHSD1 using [3H]E1 as substrate.

Experiment [8] concerns the target T6, 17-beta-hydroxysteroid dehydrogenase type 1 (Homo sapiens) (UniProt P14061).
T6 sequence (whole entry): T3 sequence (P14061 whole entry)
Description: Inhibition of human placenta cytosolic 17betaHSD1 using [3H]E1 as substrate at 10 nM after 10 mins by radioflow detection assay.

Experiment [9] concerns the target T3, 17-beta-hydroxysteroid dehydrogenase type 1. Put plainly: Inhibition of 17betaHSD1 in human T47D cells using [3H]E1 as substrate incubated for 30 mins prior to substrate addition measured after 30 mins by radioflow detection assay. The class given is cell-based. In a few lines: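 T47D cells kept in RPMI 1640 with 10% FCS, glutamine, insulin-zinc, pyruvate, antibiotics. Seeded at 5 × 10^5 cells/well in DMEM with FCS, switched to serum-free DMEM after 24 h. Compound added in DMSO (1% final), 30 min preincubation at 37 °C, 5% CO2. Then unlabeled + [3H]-E1 (50 nM final) for 30 min. Steroids extracted into diethylether. Mean of three determinations.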

For experiment [10], the species on record is Callithrix jacchus. Description: Inhibition of mormoset placenta microsomal 17betaHSD2 using [3H]E2 as substrate at 50 nM after 20 mins by radioflow detection assay.

The source made the active and inactive calls. No cut-off for these calls is given here.

Estrogen receptor beta (Homo sapiens), sequence (Q92731 whole entry): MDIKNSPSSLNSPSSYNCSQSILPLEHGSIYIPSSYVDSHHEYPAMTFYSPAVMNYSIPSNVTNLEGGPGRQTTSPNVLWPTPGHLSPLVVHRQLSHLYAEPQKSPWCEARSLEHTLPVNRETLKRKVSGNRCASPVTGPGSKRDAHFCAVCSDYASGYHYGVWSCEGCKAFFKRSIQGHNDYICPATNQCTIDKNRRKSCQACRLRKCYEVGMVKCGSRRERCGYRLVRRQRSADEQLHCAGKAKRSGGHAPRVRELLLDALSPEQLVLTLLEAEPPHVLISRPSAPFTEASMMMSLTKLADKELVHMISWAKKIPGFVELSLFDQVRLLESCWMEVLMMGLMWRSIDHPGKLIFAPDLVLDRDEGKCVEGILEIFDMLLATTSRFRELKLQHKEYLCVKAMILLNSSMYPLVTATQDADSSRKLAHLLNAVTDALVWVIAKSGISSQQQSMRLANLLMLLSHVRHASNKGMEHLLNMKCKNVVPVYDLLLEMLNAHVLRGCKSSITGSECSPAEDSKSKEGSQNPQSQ

Broadly, the inhibition is the change of the read-out against control, counted positive when it falls. By IC50 is commonly meant the concentration that gives 50% inhibition. Low readings indicate inhibition by little substance, high ones a need for much substance. With `N#Cc1ccccc1S(=O)(=O)Nc1cccc(-c2c(O)ccc3cc(-c4cccc(O)c4)ccc23)c1`, the RBA in experiment [1] and in experiment [3] was less than 0.1% each time. Also, the inhibition entry in experiment [2] is “Active”. Further, the IC50 came out at 14 nM in experiment [4], 439 nM in experiment [6] and 157 nM in experiment [9]. Further, the inhibition in experiment [5] is 43%; in [8], greater than 30%; in experiment [10] it was 35%. Besides, the inhibition entry in experiment [7] is “inactive”.

On to `O=S(=O)(Nc1cccc(-c2c(O)ccc3cc(-c4cccc(O)c4)ccc23)c1)c1cc(F)c(Br)cc1F`, for which the RBA in experiment [1] and in [3] was less than 0.1% in each case. Besides, the figures for the IC50 in experiment [4], in [6] and in [9] were 46 nM, 223 nM and 646 nM, respectively. The inhibition in experiment [5] is 14%; in [8] it was greater than 30%; in [10], 17%.

As for `O=S(=O)(CC(F)(F)F)Nc1cccc(-c2c(O)ccc3cc(-c4cccc(O)c4)ccc23)c1`, the RBA in experiment [1] and in [3] was less than 0.1% throughout. Further, the inhibition entry in experiment [2] was “Active”. For the same compound, the figures for the IC50 in experiment [4], in experiment [6] and in experiment [9] were 32 nM, 1210 nM and 246 nM, respectively. The inhibition is 17% in experiment [5], greater than 30% in experiment [8] and 32% in experiment [10]. In experiment [7], the inhibition entry was “inactive”.

Turning to `O=S(=O)(Nc1cccc(-c2c(O)ccc3cc(-c4cccc(O)c4)ccc23)c1)c1cccc(O)c1`, the RBA in [1] and in [3] was less than 0.1% throughout. In addition, the inhibition result in [2] is “Active”. Besides, the IC50 in experiment [4] amounted to 14 nM; in experiment [6] it was 999 nM; in [9], 701 nM. The inhibition in experiment [5] is 20%; in experiment [10], less than 10%. The inhibition entry in [7] was “inactive”.

Take `O=[N+]([O-])c1cccc(S(=O)(=O)Nc2cccc(-c3c(O)ccc4cc(-c5cccc(O)c5)ccc34)c2)c1`: the RBA in experiment [1] and in [3] was less than 0.1% throughout. The IC50 came to 20 nM in [4], 374 nM in experiment [6] and 396 nM in experiment [9]. Also, the inhibition in experiment [5] was 16%; in experiment [8], greater than 30%; in experiment [10], 17%.

In the case of `O=S(=O)(Nc1cccc(-c2c(O)ccc3cc(-c4cccc(O)c4)ccc23)c1)c1ccccc1`, the RBA in experiment [1] and in experiment [3] was less than 0.1% in each case. Besides, in experiment [2], the inhibition entry is “Active”. Further, the IC50 in experiment [4] amounted to 15 nM; in experiment [6], 403 nM; in experiment [9], 196 nM. The inhibition is 19% in experiment [5], greater than 30% in experiment [8] and less than 10% in experiment [10]. Moreover, the inhibition entry in experiment [7] is “inactive”.

Turning to `O=S(=O)(Nc1cccc(-c2c(O)ccc3cc(-c4cccc(O)c4)ccc23)c1)c1ccc2ncccc2c1`, the RBA in [1] and in experiment [3] was less than 0.1% in each case. Further, the IC50 in experiment [4] was found to be 92 nM; in experiment [6], 535 nM; in experiment [9], 498 nM. Further, the values for the inhibition in experiment [5], in experiment [8] and in experiment [10] were 38%, greater than 30% and 13%, respectively.
